Measured values published in publication PMC7781173 (Amino Acids, 2021).

Columns and labels:
[1] = molecular target: T1, human C5 (Homo sapiens, UniProt P01031); test: Ex vivo human whole blood assay; type: cell-based; conditions: summary statement
Outline: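 Fresh blood from healthy volunteers, anticoagulated with lepirudin at 50 μg/mL. Pre-treated with test compound (1 nM to 1 μM) for 30 min at 37 °C, then stimulated with E. coli O111:B4 LPS at 200 ng/mL for 24 h at 37 °C. Centrifuged at 2000×g for 10 min at 4 °C; plasma C5a quantified by commercial ELISA. Concentration–response format.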

[2] = molecular target: T1, human C5; conditions: ref Hoarty et al. [2015]; Ricardo et al. [2017]; cited from earlier work
[3] = tested on: rodent C5; conditions: ref Hoarty et al. [2015]; Ricardo et al. [2017]; cited from earlier work
[4] = tested on: C5b; conditions: prevents assembly of the MAC; ref Yee et al. [2015]; cited from earlier work
[5] = tested on: C5; conditions: background statement, reference not given; cited from earlier work

T1 sequence (P01031 19-673 limits assumed): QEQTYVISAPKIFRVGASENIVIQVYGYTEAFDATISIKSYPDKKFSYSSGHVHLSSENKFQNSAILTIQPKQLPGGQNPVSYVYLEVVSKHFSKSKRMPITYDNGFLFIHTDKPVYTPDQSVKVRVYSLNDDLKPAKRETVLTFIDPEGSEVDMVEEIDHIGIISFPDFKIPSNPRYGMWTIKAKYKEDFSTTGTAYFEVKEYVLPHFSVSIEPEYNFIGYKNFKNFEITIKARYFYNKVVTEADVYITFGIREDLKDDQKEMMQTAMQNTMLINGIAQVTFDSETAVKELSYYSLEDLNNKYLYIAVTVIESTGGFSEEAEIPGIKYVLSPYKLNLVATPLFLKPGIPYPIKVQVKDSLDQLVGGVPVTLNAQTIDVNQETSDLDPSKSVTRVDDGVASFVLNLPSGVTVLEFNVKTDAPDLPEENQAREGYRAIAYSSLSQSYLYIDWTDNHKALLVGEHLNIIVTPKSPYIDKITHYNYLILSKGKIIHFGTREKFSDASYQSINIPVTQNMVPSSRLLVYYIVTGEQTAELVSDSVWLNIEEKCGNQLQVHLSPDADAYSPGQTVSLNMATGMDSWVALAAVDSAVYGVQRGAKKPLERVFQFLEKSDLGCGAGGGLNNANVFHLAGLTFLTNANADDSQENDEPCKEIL
T1 sequence (P01031 678-1676 limits assumed): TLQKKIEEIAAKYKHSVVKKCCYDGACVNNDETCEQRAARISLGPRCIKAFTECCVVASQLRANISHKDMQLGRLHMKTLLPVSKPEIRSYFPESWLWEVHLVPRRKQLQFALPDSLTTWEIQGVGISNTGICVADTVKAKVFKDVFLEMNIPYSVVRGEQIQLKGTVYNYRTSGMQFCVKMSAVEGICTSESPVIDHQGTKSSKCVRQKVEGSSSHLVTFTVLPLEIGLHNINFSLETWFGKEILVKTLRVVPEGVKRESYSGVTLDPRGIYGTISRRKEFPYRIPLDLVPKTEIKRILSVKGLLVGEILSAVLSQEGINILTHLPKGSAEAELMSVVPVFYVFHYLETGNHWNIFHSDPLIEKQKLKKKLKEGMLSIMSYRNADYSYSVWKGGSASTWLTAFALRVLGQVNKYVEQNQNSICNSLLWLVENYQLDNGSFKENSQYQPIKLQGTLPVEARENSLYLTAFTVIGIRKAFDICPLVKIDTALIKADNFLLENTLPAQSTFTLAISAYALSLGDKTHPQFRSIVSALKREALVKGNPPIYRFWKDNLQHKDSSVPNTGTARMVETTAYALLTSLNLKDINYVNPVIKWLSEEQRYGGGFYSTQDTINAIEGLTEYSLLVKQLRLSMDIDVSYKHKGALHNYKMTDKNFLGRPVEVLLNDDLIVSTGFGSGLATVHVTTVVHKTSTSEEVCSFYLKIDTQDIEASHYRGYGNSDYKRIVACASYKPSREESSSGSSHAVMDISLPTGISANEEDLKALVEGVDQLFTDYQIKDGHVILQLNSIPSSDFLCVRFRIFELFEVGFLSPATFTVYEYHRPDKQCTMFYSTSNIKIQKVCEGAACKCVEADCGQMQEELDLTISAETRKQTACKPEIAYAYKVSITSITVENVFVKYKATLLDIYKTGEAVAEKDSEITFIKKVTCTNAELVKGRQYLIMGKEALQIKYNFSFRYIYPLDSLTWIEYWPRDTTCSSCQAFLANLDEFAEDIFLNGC

zilucoplan
LPS-induced C5a production from human blood [1]: blocks LPS-induced C5a production | human C5 cleavage [2]: does bind and inhibit human C5 cleavage | rodent C5 cleavage [3]: little to no effect | binding to C5b; C5b binding to C6 [4]: binds to C5b, thereby competitively inhibiting C5b binding to C6 | C5 cleavage [5]: inhibit C5 cleavage
